Test results taken from ChEMBL document CHEMBL4400582, “Identification of Imidazo[1,2-b]pyridazine Derivatives as Potent, Selective, and Orally Active Tyk2 JH2 Inhibitors” (ACS Med Chem Lett, 2019).
Values after ≈ are worked out from the molar mass of the structure shown. Active and inactive are the calls of the source. No cut-off for these calls is given here.

Columns and labels:
[1] = target: T1, Non-receptor tyrosine-protein kinase TYK2 (Homo sapiens, UniProt P29597); assay: Inhibition of TYK2 JH2 domain in IFNalpha/IL23-stimulated human Kit225 cells by luciferase reporter assay
[2] = target: T1, Non-receptor tyrosine-protein kinase TYK2; assay: Inhibition of TYK2 JH2 domain in human whole blood assessed as decrease in IFNalpha/IL2-induced STAT phosphorylation preincubated for 1 hr followed by IFNalpha/IL2 stimulation and measured after 15 mins by fluorescence assay; format: tissue-based
[3] = Permeability of the compound in human Caco2 cells; format: ADME, cell-based; conditions: Caco-2, read-out: permeability
[4] = target: T1, Non-receptor tyrosine-protein kinase TYK2; assay: Inhibition of fluorescein-labeled kinase tracer binding to His-TVMV-fused TYK2 JH2 domain (575 to 869 residues) (unknown origin) measured after 90 mins by HTRF assay
[5] = tested on: Rattus norvegicus; assay: Inhibition of IL12/IL18-induced IFNgamma production in Lewis rat at 1 mg/kg, po pretreated for 1 hr followed by IL12 stimulation for 1 hr and subsequent IL18 addition and measured after 3 hrs by ELISA relative to control; format: functional
Procedure, shortened: (§1)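 Rats were dosed in 5:5:90 TPGS/EtOH/PEG300, challenged with IL-12 1 h later and with IL-18 a further hour later. Plasma was collected 5 h after dosing for IFNγ levels. Inhibition is relative to vehicle.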

[6] = AUC (0 to 24 hrs) in dog at 10 mg/kg, po; format: ADME, organism-based, Canis lupus familiaris; set-up: time < 24 hr, dose 10 mg/kg, route oral; conditions: in vivo
Procedure, shortened: (§2)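 Oral PK in the listed species. Vehicle 5:5:90 TPGS/EtOH/PEG300. An IV arm was dosed at 2 mg/kg.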

[7] = AUC (0 to 24 hrs) in cynomolgus monkey at 10 mg/kg, po; format: ADME, organism-based, Macaca fascicularis; set-up: time < 24 hr, dose 10 mg/kg, route oral; conditions: in vivo; procedure, shortened: as §2
[8] = tested on: Rattus norvegicus; assay: Antiarthritic activity in incomplete Freund's adjuvant-induced Lewis rat arthritis model assessed as reduction in paw volume at 5 to 10 mg/kg, po bid for 20 days by plethysmometric method; format: functional, organism-based
Procedure, shortened: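 Rat adjuvant arthritis. Adjuvant was given on day zero. Compound was dosed twice daily from day 0 to day 20 in 5:5:90 TPGS/EtOH/PEG300. Paw volume was measured periodically.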

[9] = Cmax in dog at 10 mg/kg, po; format: ADME, organism-based, Canis lupus familiaris; set-up: dose 10 mg/kg, route oral; conditions: in vivo; procedure, shortened: as §2
[10] = Clearance in rat at 10 mg/kg, po; format: ADME, organism-based; conditions: in vivo; procedure, shortened: as §2
[11] = Cmax in rat at 10 mg/kg, po; format: ADME, organism-based; set-up: dose 10 mg/kg, route oral; conditions: in vivo; procedure, shortened: as §2
[12] = Clearance in cynomolgus monkey at 10 mg/kg, po; format: ADME, organism-based, Macaca fascicularis; conditions: in vivo; procedure, shortened: as §2
[13] = Oral bioavailability in rat at 10 mg/kg; format: ADME, organism-based; conditions: in vivo; procedure, shortened: as §2
[14] = tested on: Rattus norvegicus; assay: Inhibition of IL12/IL18-induced IFNgamma production in po dosed Lewis rat pretreated for 1 hr followed by IL12 stimulation for 1 hr and subsequent IL18 addition and measured after 3 hrs by ELISA; format: functional, organism-based; procedure, shortened: as §1
[15] = Clearance in mouse at 2 mg/kg, iv; conditions: in vivo
[16] = Cmax in cynomolgus monkey at 10 mg/kg, po; format: ADME, organism-based, Macaca fascicularis; set-up: dose 10 mg/kg, route oral; conditions: in vivo; procedure, shortened: as §2
[17] = tested on: Rattus norvegicus; assay: Inhibition of IL12/IL18-induced IFNgamma production in Lewis rat at 10 mg/kg, po pretreated for 1 hr followed by IL12 stimulation for 1 hr and subsequent IL18 addition and measured after 3 hrs by ELISA relative to control; format: functional; procedure, shortened: as §1
[18] = Cmax in mouse at 10 mg/kg, po; format: ADME, organism-based; set-up: dose 10 mg/kg, route oral; conditions: in vivo; procedure, shortened: as §2
[19] = AUC (0 to 24 hrs) in rat at 10 mg/kg, po; format: ADME, organism-based; set-up: time < 24 hr, dose 10 mg/kg, route oral; conditions: in vivo; procedure, shortened: as §2
[20] = Oral bioavailability in cynomolgus monkey at 10 mg/kg; format: ADME, organism-based, Macaca fascicularis; conditions: in vivo; procedure, shortened: as §2
[21] = Clearance in dog at 10 mg/kg, po; format: ADME, organism-based, Canis lupus familiaris; conditions: in vivo; procedure, shortened: as §2
[22] = AUC (0 to 24 hrs) in mouse at 10 mg/kg, po; format: ADME, organism-based; set-up: time < 24 hr, dose 10 mg/kg, route oral; conditions: in vivo; procedure, shortened: as §2
[23] = Oral bioavailability in mouse at 10 mg/kg; format: ADME, organism-based; conditions: in vivo; procedure, shortened: as §2
[24] = Oral bioavailability in dog at 10 mg/kg; format: ADME, organism-based, Canis lupus familiaris; conditions: in vivo; procedure, shortened: as §2
[25] = Stability in human liver microsomes assessed as parent compound remaining; format: ADME, Microsome
Procedure, shortened: (§3)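 Compound was incubated 10 min with human, rat or mouse liver microsomes. Parent remaining is reported as percent.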

[26] = Stability in mouse liver microsomes assessed as parent compound remaining; format: ADME, Microsome; procedure, shortened: as §3
[27] = Stability in rat liver microsomes assessed as parent compound remaining; format: ADME, Microsome; procedure, shortened: as §3
[28] = Aqueous solubility of the compound at pH 1; format: physicochemical; conditions: buffer
[29] = Aqueous solubility of the compound at pH 6.5; format: physicochemical; conditions: buffer

T1 sequence (P29597 whole entry, the tested form may be a part): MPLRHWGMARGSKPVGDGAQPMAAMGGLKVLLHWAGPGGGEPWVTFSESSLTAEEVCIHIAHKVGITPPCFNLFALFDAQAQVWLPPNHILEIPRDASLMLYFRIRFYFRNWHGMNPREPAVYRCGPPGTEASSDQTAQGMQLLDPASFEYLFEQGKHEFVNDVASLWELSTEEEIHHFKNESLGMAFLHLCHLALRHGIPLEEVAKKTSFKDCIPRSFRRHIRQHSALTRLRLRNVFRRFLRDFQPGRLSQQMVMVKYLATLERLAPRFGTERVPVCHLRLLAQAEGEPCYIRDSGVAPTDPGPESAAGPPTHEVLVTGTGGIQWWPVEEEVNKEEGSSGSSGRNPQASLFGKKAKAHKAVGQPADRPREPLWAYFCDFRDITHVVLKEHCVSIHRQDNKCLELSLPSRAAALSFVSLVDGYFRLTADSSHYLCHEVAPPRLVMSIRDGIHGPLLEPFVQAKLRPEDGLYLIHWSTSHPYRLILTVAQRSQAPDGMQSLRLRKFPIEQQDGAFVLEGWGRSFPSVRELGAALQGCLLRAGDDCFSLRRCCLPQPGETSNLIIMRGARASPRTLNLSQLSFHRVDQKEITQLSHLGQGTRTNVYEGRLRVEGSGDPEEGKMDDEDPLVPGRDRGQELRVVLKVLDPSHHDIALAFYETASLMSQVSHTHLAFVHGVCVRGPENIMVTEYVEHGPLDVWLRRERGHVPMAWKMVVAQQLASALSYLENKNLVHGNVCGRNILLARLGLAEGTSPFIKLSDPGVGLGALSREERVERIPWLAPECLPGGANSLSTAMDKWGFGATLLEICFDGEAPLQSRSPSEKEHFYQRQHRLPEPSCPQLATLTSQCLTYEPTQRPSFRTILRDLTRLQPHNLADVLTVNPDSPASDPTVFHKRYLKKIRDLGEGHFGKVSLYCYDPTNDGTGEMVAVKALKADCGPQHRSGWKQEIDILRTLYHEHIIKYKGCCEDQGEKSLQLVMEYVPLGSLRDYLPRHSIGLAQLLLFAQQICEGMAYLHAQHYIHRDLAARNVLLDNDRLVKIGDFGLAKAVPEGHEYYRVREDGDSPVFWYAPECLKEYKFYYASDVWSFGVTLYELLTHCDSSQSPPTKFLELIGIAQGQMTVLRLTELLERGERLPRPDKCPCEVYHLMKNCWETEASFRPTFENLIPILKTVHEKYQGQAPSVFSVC

Question: With `CNc1cc(Nc2cccn(-c3ccccn3)c2=O)nn2c(C(=O)NC3CC3)cnc12` as the molecule, how does the IC50 [1] read?
Answer: 94 nM

Question: And the IC50 [2]?
Answer: 382 to 398 nM

Question: What about the Papp [3] of the same molecule?
Answer: 16.9 ×10⁻⁶ cm/s

Question: What about the Ki [4] of the same molecule?
Answer: 0.34 nM

Question: For `CNc1cc(Nc2cccn(-c3ccccn3)c2=O)nn2c(C(=O)NCC(C)(C)CO)cnc12`, which IC50 [1] is on record?
Answer: 84 nM

Question: And the IC50 [2]?
Answer: 285 nM

Question: What about the Ki [4] of the same molecule?
Answer: 0.29 nM

Question: Which IC50 [1] does the source give for `CNc1cc(Nc2cccn(-c3ccncc3)c2=O)nn2c(C(=O)NC3CC3)cnc12` here?
Answer: 148 nM

Question: What about the IC50 [2] of the same molecule?
Answer: 346 nM

Question: And the Papp [3]?
Answer: 3.8 ×10⁻⁶ cm/s

Question: What about the Ki [4] of the same molecule?
Answer: 0.29 nM

Question: With `CNc1cc(Nc2cccn(-c3ccc(C)nn3)c2=O)nn2c(C(=O)NC3CC3)cnc12` as the molecule, how does the IC50 [1] read?
Answer: 147 nM

Question: And the IC50 [2]?
Answer: 247 nM

Question: And the Ki [4]?
Answer: 0.091 nM

Question: Which results are given for `CNc1cc(Nc2cccn(-c3cc(C)n(C)n3)c2=O)nn2c(C(=O)N[C@@H]3C[C@@H]3F)cnc12`?
Answer: IC50 [1]: 22 nM; IC50 [2]: 90 nM; Ki [4]: 0.015 nM

Question: For `CNc1cc(Nc2cccn(-c3ccccn3)c2=O)nn2c(C(=O)N[C@@H]3C[C@@H]3F)cnc12`, which inhibition in vivo at 1 mg/kg [5] is on record?
Answer: 45%

Question: And the AUC(0-t) at 24 h [6]?
Answer: 8 µM·h

Question: And the AUC(0-t) at 24 h [7]?
Answer: 11 µM·h

Question: What about the Activity [8] of the same molecule?
Answer: Active

Question: And the Cmax [9]?
Answer: 0.93 µM

Question: What about the CL/F [10] of the same molecule?
Answer: 7.8 mL/min/kg

Question: And the Cmax [11]?
Answer: 9.4 µM

Question: What about the CL/F [12] of the same molecule?
Answer: 17 mL/min/kg

Question: And the bioavailability [13]?
Answer: 114%

Question: And the inhibition [14]?
Answer: Dose-dependent effect

Question: What about the clearance [15] of the same molecule?
Answer: 16 mL/min/kg

Question: And the Cmax [16]?
Answer: 1.8 µM

Question: What about the inhibition in vivo at 10 mg/kg [17] of the same molecule?
Answer: 77%

Question: What about the Cmax [18] of the same molecule?
Answer: 15 µM

Question: And the AUC(0-t) at 24 h [19]?
Answer: 57 µM·h

Question: And the bioavailability [20]?
Answer: 46%

Question: What about the CL/F [21] of the same molecule?
Answer: 25 mL/min/kg

Question: What about the AUC(0-t) at 24 h [22] of the same molecule?
Answer: 19 µM·h

Question: What about the bioavailability [23] of the same molecule?
Answer: 86%

Question: And the bioavailability [24]?
Answer: 50%

Question: What does the source list for `CNc1cc(Nc2cccn(-c3ncccc3F)c2=O)nn2c(C(=O)NC3CC3)cnc12`?
Answer: IC50 [1]: 61 nM; IC50 [2]: 313 nM; Papp [3]: 5.9 ×10⁻⁶ cm/s; Ki [4]: 0.12 nM

Question: For `CNc1cc(Nc2cccn(-c3ccc(C(C)(C)O)cc3)c2=O)nn2c(C(=O)NC3CC3)cnc12`, which IC50 [1] is on record?
Answer: 111 nM

Question: What about the IC50 [2] of the same molecule?
Answer: 811 nM

Question: And the Ki [4]?
Answer: 0.07 nM

Question: What does the source list for `CNc1cc(Nc2cccn(-c3cc(C)n(C)n3)c2=O)nn2c(C(=O)NC3CC3)cnc12`?
Answer: IC50 [1]: 135 nM; IC50 [2]: 340 nM; Papp [3]: 14.2 ×10⁻⁶ cm/s; Ki [4]: 0.48 nM

Question: With `CNc1cc(Nc2cccn(C)c2=O)nn2c(C(=O)NC3CC3)cnc12` as the molecule, how does the IC50 [1] read?
Answer: 614 nM

Question: What about the Stability [25] of the same molecule?
Answer: 56%

Question: And the IC50 [2]?
Answer: Nd(Insoluble)

Question: And the Stability [26]?
Answer: 10%

Question: And the Ki [4]?
Answer: 0.74 nM

Question: And the Stability [27]?
Answer: 63%

Question: Which IC50 [1] does the source give for `CNc1cc(Nc2cccn(-c3ccc(C)nn3)c2=O)nn2c(C(=O)N[C@@H]3C[C@@H]3F)cnc12` here?
Answer: 41 nM

Question: And the IC50 [2]?
Answer: 63 nM

Question: And the Ki [4]?
Answer: 0.018 nM

Question: For `CNc1cc(Nc2cccn(-c3cccc(F)n3)c2=O)nn2c(C(=O)N[C@@H]3C[C@@H]3F)cnc12`, which IC50 [1] is on record?
Answer: 12 nM

Question: What about the IC50 [2] of the same molecule?
Answer: 136 nM

Question: What about the Ki [4] of the same molecule?
Answer: 0.024 nM

Question: With `CNc1cc(Nc2cccn(-c3ccc(C#N)cc3)c2=O)nn2c(C(=O)NC3CC3)cnc12` as the molecule, how does the IC50 [1] read?
Answer: 90 nM

Question: And the Stability [25]?
Answer: 92%

Question: And the solubility [28]?
Answer: 2 µg/mL (≈ 4.54 µM)

Question: What about the solubility [29] of the same molecule?
Answer: < 1 µg/mL

Question: What about the IC50 [2] of the same molecule?
Answer: 268 nM

Question: And the Stability [26]?
Answer: 71%

Question: And the Ki [4]?
Answer: 0.2 nM

Question: What about the Stability [27] of the same molecule?
Answer: 77%

Question: For `CNc1cc(Nc2cccn(C3CC3)c2=O)nn2c(C(=O)NC3CC3)cnc12`, which IC50 [1] is on record?
Answer: 131 nM

Question: What about the Stability [25] of the same molecule?
Answer: 88%

Question: What about the IC50 [2] of the same molecule?
Answer: 817 nM

Question: What about the Stability [26] of the same molecule?
Answer: 39%

Question: What about the Ki [4] of the same molecule?
Answer: 0.33 nM

Question: And the Stability [27]?
Answer: 71%

Question: Which results are given for `CNc1cc(Nc2cccn(-c3cccc(F)n3)c2=O)nn2c(C(=O)NC3CC3)cnc12`?
Answer: IC50 [1]: 70 nM; IC50 [2]: 371 nM; Ki [4]: 0.22 nM

Question: Which IC50 [1] does the source give for `CNc1cc(Nc2cccn(-c3ncc(F)cn3)c2=O)nn2c(C(=O)NC3CC3)cnc12` here?
Answer: 235 nM

Question: What about the IC50 [2] of the same molecule?
Answer: 464 nM

Question: And the Ki [4]?
Answer: 0.38 nM

Question: What does the source list for `CNc1cc(Nc2cccn(-c3ccc(F)cn3)c2=O)nn2c(C(=O)N[C@@H]3C[C@@H]3F)cnc12`?
Answer: IC50 [1]: 26 nM; IC50 [2]: 85 nM; Ki [4]: 0.035 nM

Question: Which IC50 [1] does the source give for `CNc1cc(Nc2cccn(-c3ccc(F)cn3)c2=O)nn2c(C(=O)NC3CC3)cnc12` here?
Answer: 99 nM

Question: And the IC50 [2]?
Answer: 236 nM

Question: What about the Ki [4] of the same molecule?
Answer: 0.15 nM

Question: What does the source list for `CNc1cc(Nc2cccn(-c3ccccn3)c2=O)nn2c(C(=O)NC3CCC3)cnc12`?
Answer: IC50 [1]: 60 nM; IC50 [2]: 384 nM; Ki [4]: 0.26 nM

Question: Which results are given for `CNc1cc(Nc2cccn(-c3ccccn3)c2=O)nn2c(C(=O)NC(C)C)cnc12`?
Answer: IC50 [1]: 153 nM; IC50 [2]: 750 nM; Ki [4]: 0.13 nM
